In data set [1] the test system is CYP2C8. As to the kind of experiment: Fraction unbound in human liver microsomes containing CYP2C8 after 60 mins. The class given is ADME. In general terms: Liver microsomes are a subcellular fraction often used to study metabolism.
The target in data set [2] is T1, Cytochrome P450 3A4 (Homo sapiens, UniProt P08684). As to the kind of experiment: Activity of human recombinant CYP3A4 in supersomes assessed as enzyme-mediated drug metabolism at 0.05 to 0.1 uM after 30 mins by LC/MS analysis. The conditions noted are these: 0.5 h. The class given is ADME. The gist of the method:
(§1)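 Recombinant P450 (CYP1A2 50, CYP2C8 158, CYP2D6 72, CYP3A4 66, CYP3A5 50 pmol/ml; 0.5 mg/ml protein) incubated with 0.1 µM N-DMI, and also 0.05 µM with CYP2C8/3A4/3A5. Run in 0.1 M sodium phosphate pH 7.4 with 1 mM NADPH at 37°C, in triplicate. N-DMI depletion was followed by LC-MS/MS; k_dep was fitted over 0–30 min and CLint = k_dep/[P450].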

Data set [3] concerns the target T2, Cytochrome P450 3A5 (Homo sapiens, UniProt P20815). As to the kind of experiment: Activity of human recombinant CYP3A5 in supersomes assessed as intrinsic clearance for enzyme-mediated drug metabolism by LC/MS analysis. The format is ADME. The gist of the method:
(§2)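 N-DMI formation kinetics: imatinib 0.10–320 µM with CYP2C8 (33 pmol/ml, 4 min), CYP3A4 (13 pmol/ml, 3 min) or CYP3A5 (10 pmol/ml, 30 min), 0.1 mg/ml protein. Run in phosphate pH 7.4 with 1 mM NADPH at 37°C, in triplicate, read by LC-MS/MS. Fits used substrate-inhibition (CYP2C8, CYP3A4) or Michaelis–Menten (CYP3A5) models; CLint = Vmax/Km.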

In data set [4] the test system is CYP3A4. As to the kind of experiment: Fraction unbound in human liver microsomes containing CYP3A4 after 60 mins. The class given is ADME.
Data set [5] addresses T3, Cytochrome P450 1A2 (Homo sapiens, UniProt P05177).
T3 sequence (P05177 whole entry): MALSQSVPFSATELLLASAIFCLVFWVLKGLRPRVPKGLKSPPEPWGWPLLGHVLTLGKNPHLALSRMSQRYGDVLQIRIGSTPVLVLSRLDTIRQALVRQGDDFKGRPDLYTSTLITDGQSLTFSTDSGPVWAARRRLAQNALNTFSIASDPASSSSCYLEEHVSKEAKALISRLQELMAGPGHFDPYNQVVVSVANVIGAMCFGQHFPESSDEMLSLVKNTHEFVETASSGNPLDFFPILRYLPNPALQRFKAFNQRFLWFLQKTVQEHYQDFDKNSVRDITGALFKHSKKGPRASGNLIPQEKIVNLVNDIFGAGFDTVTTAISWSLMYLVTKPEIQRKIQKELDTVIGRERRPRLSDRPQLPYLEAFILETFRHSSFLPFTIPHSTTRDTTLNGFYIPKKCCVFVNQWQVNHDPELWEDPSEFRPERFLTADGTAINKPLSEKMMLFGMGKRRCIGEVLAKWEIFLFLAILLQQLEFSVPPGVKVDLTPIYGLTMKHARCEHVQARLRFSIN
Kind of data set: Activity of human recombinant CYP1A2 in supersomes assessed as enzyme-mediated drug metabolism at 0.05 to 0.1 uM after 30 mins by LC/MS analysis. The class given is ADME. The conditions noted are these: 0.5 h. Summed up: as §1

Data set [6] addresses T2, Cytochrome P450 3A5. Kind of data set: Activity of human recombinant CYP3A5 in supersomes assessed as enzyme-mediated drug metabolism at 0.05 to 0.1 uM after 30 mins by LC/MS analysis. The class given is ADME. The conditions noted are these: 0.5 h. The gist of the method:
as §1

For data set [7], the system named is CYP1A2. Kind of data set: Fraction unbound in human liver microsomes containing CYP1A2 after 60 mins. The class given is ADME.
Data set [8] concerns the target T1, Cytochrome P450 3A4. As to the kind of experiment: Activity of human recombinant CYP3A4 in supersomes assessed as intrinsic clearance for enzyme-mediated drug metabolism by LC/MS analysis. The format is ADME. The gist of the method:
as §2

The target of data set [9] is T4, Cytochrome P450 2D6 (Homo sapiens, UniProt P10635). Kind of data set: Activity of human recombinant CYP2D6 in supersomes assessed as enzyme-mediated drug metabolism at 0.05 to 0.1 uM after 30 mins by LC/MS analysis. The conditions noted are these: 0.5 h. The format is ADME. Summed up: as §1
The target of data set [10] is T3, Cytochrome P450 1A2. As to the kind of experiment: Activity of human recombinant CYP1A2 in supersomes assessed as intrinsic clearance for enzyme-mediated drug metabolism by LC/MS analysis.
In data set [11] the target is T5, Cytochrome P450 2C8 (Homo sapiens, UniProt P10632).
T5 sequence (P10632 whole entry): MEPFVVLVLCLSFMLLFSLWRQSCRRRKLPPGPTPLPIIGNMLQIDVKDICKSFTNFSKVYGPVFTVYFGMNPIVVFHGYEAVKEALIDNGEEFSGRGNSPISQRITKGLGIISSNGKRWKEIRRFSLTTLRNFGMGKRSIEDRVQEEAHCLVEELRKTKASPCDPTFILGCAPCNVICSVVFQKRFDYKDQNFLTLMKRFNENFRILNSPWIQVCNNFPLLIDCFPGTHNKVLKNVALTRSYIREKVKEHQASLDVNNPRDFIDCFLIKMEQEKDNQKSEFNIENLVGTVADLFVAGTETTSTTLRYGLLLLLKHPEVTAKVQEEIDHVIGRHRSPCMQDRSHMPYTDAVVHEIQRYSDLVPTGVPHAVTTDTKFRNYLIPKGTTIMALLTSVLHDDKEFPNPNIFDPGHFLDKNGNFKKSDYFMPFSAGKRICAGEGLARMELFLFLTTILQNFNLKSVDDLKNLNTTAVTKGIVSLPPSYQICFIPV
Kind of data set: Activity of human recombinant CYP2C8 in supersomes assessed as enzyme-mediated drug metabolism at 0.05 to 0.1 uM after 30 mins by LC/MS analysis. The format is ADME. The conditions noted are these: 0.5 h. Summed up: as §1

The subject of data set [12] is CYP3A5. As to the kind of experiment: Fraction unbound in human liver microsomes containing CYP3A5 after 60 mins. The format is ADME.
Data set [13] deals with T5, Cytochrome P450 2C8. Kind of data set: Activity of human recombinant CYP2C8 in supersomes assessed as intrinsic clearance for enzyme-mediated drug metabolism by LC/MS analysis. The format is ADME. The gist of the method: as §2
Data set [14] concerns the target T4, Cytochrome P450 2D6. As to the kind of experiment: Activity of human recombinant CYP2D6 in supersomes assessed as intrinsic clearance for enzyme-mediated drug metabolism by LC/MS analysis.
For data set [15], the system named is CYP2D6. Kind of data set: Fraction unbound in human liver microsomes containing CYP2D6 after 60 mins. The class given is ADME.
A short description of data set [16]: Cmax in chronic myeloid leukemia patient at 400 mg, qd by multiple dose study. Also on record: dose 400 mg. The conditions noted are these: human, in vivo. The class given is ADME, organism-based.
Data set [17] can be described thus: Oral bioavailability in chronic myeloid leukemia patient. The class given is ADME, organism-based. The conditions noted are these: human, in vivo.

T4 sequence (P10635 whole entry): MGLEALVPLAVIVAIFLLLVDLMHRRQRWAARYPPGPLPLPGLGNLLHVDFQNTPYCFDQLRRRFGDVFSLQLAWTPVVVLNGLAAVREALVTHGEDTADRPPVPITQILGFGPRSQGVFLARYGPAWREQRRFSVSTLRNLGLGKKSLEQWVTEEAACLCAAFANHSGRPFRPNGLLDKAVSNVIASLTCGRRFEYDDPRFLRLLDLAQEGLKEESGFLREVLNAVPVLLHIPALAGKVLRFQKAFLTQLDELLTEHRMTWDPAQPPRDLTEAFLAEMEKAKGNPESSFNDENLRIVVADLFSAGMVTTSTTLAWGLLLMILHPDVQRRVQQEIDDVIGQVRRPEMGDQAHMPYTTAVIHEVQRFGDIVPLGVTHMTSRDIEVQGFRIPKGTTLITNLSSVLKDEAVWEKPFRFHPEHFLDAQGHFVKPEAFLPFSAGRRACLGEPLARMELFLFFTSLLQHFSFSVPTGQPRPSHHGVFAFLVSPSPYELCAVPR
T1 sequence (P08684 whole entry): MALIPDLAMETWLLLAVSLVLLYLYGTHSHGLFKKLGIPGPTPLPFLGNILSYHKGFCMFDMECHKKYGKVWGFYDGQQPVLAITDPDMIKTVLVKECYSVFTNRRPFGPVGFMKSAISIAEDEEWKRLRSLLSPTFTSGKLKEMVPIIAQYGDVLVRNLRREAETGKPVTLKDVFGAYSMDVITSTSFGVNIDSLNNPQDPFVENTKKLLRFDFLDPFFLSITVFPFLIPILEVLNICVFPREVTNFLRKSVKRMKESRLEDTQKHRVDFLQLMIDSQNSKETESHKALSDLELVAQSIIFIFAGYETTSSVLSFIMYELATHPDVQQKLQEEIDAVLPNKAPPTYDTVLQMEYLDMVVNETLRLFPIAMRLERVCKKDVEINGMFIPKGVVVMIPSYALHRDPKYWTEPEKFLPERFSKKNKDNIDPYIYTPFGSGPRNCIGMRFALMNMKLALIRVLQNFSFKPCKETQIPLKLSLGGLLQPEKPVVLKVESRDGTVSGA
T2 sequence (P20815 whole entry): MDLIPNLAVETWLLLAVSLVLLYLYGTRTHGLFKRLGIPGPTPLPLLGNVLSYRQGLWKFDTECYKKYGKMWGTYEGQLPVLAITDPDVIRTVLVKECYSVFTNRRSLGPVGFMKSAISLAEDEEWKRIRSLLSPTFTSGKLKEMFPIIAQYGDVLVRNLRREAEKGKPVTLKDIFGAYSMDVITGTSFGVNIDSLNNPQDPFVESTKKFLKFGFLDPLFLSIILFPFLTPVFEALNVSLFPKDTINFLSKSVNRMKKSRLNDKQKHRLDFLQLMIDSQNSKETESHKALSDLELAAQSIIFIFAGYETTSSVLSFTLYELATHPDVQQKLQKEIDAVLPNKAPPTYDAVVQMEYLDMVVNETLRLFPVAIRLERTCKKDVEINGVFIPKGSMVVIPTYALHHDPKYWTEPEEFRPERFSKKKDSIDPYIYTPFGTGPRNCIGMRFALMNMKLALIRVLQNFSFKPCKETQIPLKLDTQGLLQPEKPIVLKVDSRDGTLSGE

With `CS(=O)(=O)O.Cc1ccc(NC(=O)c2ccc(CN3CCNCC3)cc2)cc1Nc1nccc(-c2cccnc2)n1`, the unbound share (fraction unbound) at 1 h in [1], in data set [4], in data set [7], in [12] and in data set [15] was 0.8 throughout. Further, the Drug metabolism entry in data set [2] is “metabolite_detected”; in [5] it was “metabolite_not_detected”; in [6], “metabolite_not_detected”; in data set [9] it was “metabolite_not_detected”; in [11] it was “metabolite_detected”. For the same molecule, the CL stood at 0.09 µL/min in data set [3]; 0.5 µL/min in data set [8]; 0.03 µL/min in [10]; 0.06 µL/min in data set [13]; 0.05 µL/min in data set [14].
Turning to `CS(=O)(=O)O.Cc1ccc(NC(=O)c2ccc(CN3CCN(C)CC3)cc2)cc1Nc1nccc(-c2cccnc2)n1` [IMATINIB MESYLATE], the Cmax (commonly the maximum level reached in the sampled fluid or tissue) in data set [16] was determined as 2200 ng/mL. In [17], the bioavailability – broadly, the share of a dose that reaches the circulation, judged against a reference dose that is usually intravenous – was above 97%.

(Values after ChEMBL document CHEMBL3525950, “Autoinhibition of CYP3A4 leads to important role of CYP2C8 in imatinib metabolism: variability in CYP2C8 activity may alter plasma concentrations and response” (Drug Metab Dispos, 2013).)
